Results gathered from unrelated publications.
Compare with care: the assays were run in different laboratories.
LRRK2: Leucine-rich repeat serine/threonine-protein kinase 2 (LRRK2, Homo sapiens, UniProt Q5S007)
LRRK2 G2019S: Leucine-rich repeat serine/threonine-protein kinase 2 (LRRK2, Homo sapiens, UniProt Q5S007, G2019S)

| SMILES | target | assay | conditions | remaining binding |
| --- | --- | --- | --- | --- |
| Nc1c(C(=O)NCc2ccc(C(=O)NCCCC3CCCCC3)cc2)cnn1-c1ccccc1 | LRRK2 | binding, competition with immobilised ligand | 1 µM | 39% |
| O=C(Nc1c[nH]nc1C(=O)NC1CCNCC1)c1cc(F)cc(F)c1 | LRRK2 | binding, competition with immobilised ligand | 1 µM | 92% |
| C[C@@H]1CN(c2cc(-c3nn(C)c4ccc(OC5(C)CC5)cc34)ncn2)C[C@H](C)O1 | LRRK2 | binding, competition with immobilised ligand | 1 µM | 22% |
| C=CC(=O)N1CCC(C(=O)NCC(=O)N2CCN(c3nc(-c4cnc(N)nc4C(F)F)nc(N4CCOCC4)n3)CC2)CC1 | LRRK2 | binding, competition with immobilised ligand | 1 µM | 63% |
| CC(=O)c1c(NS(C)(=O)=O)c2cc(-c3ccc(Cl)cc3)c(-c3ccc(Cl)cc3Cl)nc2n(C)c1=O | LRRK2 | cell-free assay, competition with immobilised ligand | 1 µM | 65% |
| Cc1cnn2ncc(-c3ccnc(N(C)C)n3)c2c1 | LRRK2 G2019S | binding | 1 µM | 100% |
| c1cncc(-c2cccc(Nc3nccc(NC4CCCCC4)n3)c2)c1 | LRRK2 G2019S | binding, competition with immobilised ligand | 10 µM | 61% |
| CN1CCN(c2ccc(Nc3nccc(-c4ccccc4)n3)cc2C(F)(F)F)CC1 | LRRK2 G2019S | binding | 10 µM | 100% |
| COc1cnc(Nc2cccc(S(N)(=O)=O)c2)nc1N1CCN(c2ccccc2)CC1 | LRRK2 | binding, competition with immobilised ligand | 1 µM | 80% |
| CN(C)c1ncc(F)c(-c2cnn3ncccc23)n1 | LRRK2 | binding | 1 µM | 50% |
| O=C(c1ccc(Nc2ncc(Cl)c(-c3ccc(Cl)s3)n2)cc1)N1CCC(N2CCCC2)CC1 | LRRK2 G2019S | binding, competition with immobilised ligand | 1 µM | 1.1% |
| CC(C)CC(=O)N1CCc2nc(-c3ccc(Br)cc3)nc(N(C)Cc3ccccc3)c2C1 | LRRK2 G2019S | cell-free assay, competition with immobilised ligand | 0.1 µM | 100% |
| COc1ccnn2ncc(-c3ccnc(N(C)C)n3)c12 | LRRK2 G2019S | binding | 1 µM | 100% |
| Cc1cc(-n2nc(Cc3cc(F)cc(C(F)(F)F)c3)nc2C)ccc1C(N)=O | LRRK2 G2019S | cell-free assay, competition with immobilised ligand | 1 µM | 100% |
| O=C(NCCCN1CCOCC1)c1ccc(Nc2nccc(-c3cc4ccccc4s3)n2)cc1 | LRRK2 | binding, competition with immobilised ligand | 1 µM | 63% |
| c1cnn2ncc(-c3ccnc(N4CCC45COC5)n3)c2c1 | LRRK2 G2019S | binding | 1 µM | 21% |
| COc1ncc2cc3ccccc3nc2c1C#N | LRRK2 G2019S | cell-free assay, competition with immobilised ligand | 5 µM | 100% |
| N[C@@H]1CCN(c2nccc(-c3cnn4ncccc34)n2)C1 | LRRK2 G2019S | binding | 1 µM | 100% |
| COCCOc1nc(-c2ccc(Cl)nc2)nc2c1CN(C(=O)c1ncn3ccccc13)CC2 | LRRK2 | cell-free assay, competition with immobilised ligand | 0.1 µM | 100% |
| CC1CCCN1c1nccc(-c2cnn3ncccc23)n1 (centres unmarked) | LRRK2 | binding | 1 µM | 100% |
| O=C(c1ccc(Nc2ncc(Cl)c(-c3cc4ccccc4s3)n2)cc1)N1CCC(N2CCCC2)CC1 | LRRK2 G2019S | binding, competition with immobilised ligand | 1 µM | 5.9% |
| CN(C)CC#Cc1ccc(OCCCc2sc(N3CCc4cccc(C(=O)Nc5nc6ccccc6s5)c4C3)nc2C(=O)O)c(F)c1 | LRRK2 G2019S | cell-free assay, competition with immobilised ligand | 1 µM | 100% |
| C[C@H]1CCN(c2nccc(-c3cnn4ncccc34)n2)C1 | LRRK2 | binding | 1 µM | 67% |
